Assay [1] in a line: Inhibition of rat intestinal isomaltase. It counts as tissue-based, Intestine. The gist of the method:
(§1)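 Enzyme preparations came from small intestine tissue (rat or human, as the line states). Inhibition is reported as IC50.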

Assay [2] deals with T1, Maltase-glucoamylase (Homo sapiens, UniProt O43451). Kind of assay: Inhibition of human intestinal maltase. It counts as tissue-based, Intestine. The gist of the method:
as §1

A short description of assay [3]: Inhibition of rat intestinal maltase. It counts as tissue-based, Intestine. The gist of the method: as §1
Assay [4] can be described thus: Inhibition of rat intestinal sucrase. In kind it is tissue-based, Intestine. The gist of the method: as §1
Assay [5] addresses T1, Maltase-glucoamylase. Kind of assay: Inhibition of recombinant human maltase-glucoamylase using p-nitrophenyl-alpha-D-glucopyranoside as substrate incubated for 35 mins by microtiter plate reader analysis.
A short description of assay [6]: Inhibition of rat intestinal isomaltase using isomaltose as substrate incubated for 30 mins and immediately heated for 2 mins by glucose oxidase method. It counts as tissue-based, Intestine. The gist of the method:
as §1

A short description of assay [7]: Inhibition of rat intestinal maltase using maltose as substrate incubated for 30 mins and immediately heated for 2 mins by glucose oxidase method. It counts as tissue-based, Intestine. The gist of the method: as §1
Assay [8] addresses T1, Maltase-glucoamylase. Kind of assay: Inhibition of human intestinal maltase using maltose as substrate incubated for 30 mins and immediately heated for 2 mins by glucose oxidase method. In kind it is tissue-based, Intestine. The gist of the method: as §1
Assay [9] in a line: Inhibition of rat intestinal sucrase using sucrose as substrate incubated for 30 mins and immediately heated for 2 mins by glucose oxidase method. In kind it is tissue-based, Intestine. The gist of the method: as §1

T1 sequence (O43451 whole entry): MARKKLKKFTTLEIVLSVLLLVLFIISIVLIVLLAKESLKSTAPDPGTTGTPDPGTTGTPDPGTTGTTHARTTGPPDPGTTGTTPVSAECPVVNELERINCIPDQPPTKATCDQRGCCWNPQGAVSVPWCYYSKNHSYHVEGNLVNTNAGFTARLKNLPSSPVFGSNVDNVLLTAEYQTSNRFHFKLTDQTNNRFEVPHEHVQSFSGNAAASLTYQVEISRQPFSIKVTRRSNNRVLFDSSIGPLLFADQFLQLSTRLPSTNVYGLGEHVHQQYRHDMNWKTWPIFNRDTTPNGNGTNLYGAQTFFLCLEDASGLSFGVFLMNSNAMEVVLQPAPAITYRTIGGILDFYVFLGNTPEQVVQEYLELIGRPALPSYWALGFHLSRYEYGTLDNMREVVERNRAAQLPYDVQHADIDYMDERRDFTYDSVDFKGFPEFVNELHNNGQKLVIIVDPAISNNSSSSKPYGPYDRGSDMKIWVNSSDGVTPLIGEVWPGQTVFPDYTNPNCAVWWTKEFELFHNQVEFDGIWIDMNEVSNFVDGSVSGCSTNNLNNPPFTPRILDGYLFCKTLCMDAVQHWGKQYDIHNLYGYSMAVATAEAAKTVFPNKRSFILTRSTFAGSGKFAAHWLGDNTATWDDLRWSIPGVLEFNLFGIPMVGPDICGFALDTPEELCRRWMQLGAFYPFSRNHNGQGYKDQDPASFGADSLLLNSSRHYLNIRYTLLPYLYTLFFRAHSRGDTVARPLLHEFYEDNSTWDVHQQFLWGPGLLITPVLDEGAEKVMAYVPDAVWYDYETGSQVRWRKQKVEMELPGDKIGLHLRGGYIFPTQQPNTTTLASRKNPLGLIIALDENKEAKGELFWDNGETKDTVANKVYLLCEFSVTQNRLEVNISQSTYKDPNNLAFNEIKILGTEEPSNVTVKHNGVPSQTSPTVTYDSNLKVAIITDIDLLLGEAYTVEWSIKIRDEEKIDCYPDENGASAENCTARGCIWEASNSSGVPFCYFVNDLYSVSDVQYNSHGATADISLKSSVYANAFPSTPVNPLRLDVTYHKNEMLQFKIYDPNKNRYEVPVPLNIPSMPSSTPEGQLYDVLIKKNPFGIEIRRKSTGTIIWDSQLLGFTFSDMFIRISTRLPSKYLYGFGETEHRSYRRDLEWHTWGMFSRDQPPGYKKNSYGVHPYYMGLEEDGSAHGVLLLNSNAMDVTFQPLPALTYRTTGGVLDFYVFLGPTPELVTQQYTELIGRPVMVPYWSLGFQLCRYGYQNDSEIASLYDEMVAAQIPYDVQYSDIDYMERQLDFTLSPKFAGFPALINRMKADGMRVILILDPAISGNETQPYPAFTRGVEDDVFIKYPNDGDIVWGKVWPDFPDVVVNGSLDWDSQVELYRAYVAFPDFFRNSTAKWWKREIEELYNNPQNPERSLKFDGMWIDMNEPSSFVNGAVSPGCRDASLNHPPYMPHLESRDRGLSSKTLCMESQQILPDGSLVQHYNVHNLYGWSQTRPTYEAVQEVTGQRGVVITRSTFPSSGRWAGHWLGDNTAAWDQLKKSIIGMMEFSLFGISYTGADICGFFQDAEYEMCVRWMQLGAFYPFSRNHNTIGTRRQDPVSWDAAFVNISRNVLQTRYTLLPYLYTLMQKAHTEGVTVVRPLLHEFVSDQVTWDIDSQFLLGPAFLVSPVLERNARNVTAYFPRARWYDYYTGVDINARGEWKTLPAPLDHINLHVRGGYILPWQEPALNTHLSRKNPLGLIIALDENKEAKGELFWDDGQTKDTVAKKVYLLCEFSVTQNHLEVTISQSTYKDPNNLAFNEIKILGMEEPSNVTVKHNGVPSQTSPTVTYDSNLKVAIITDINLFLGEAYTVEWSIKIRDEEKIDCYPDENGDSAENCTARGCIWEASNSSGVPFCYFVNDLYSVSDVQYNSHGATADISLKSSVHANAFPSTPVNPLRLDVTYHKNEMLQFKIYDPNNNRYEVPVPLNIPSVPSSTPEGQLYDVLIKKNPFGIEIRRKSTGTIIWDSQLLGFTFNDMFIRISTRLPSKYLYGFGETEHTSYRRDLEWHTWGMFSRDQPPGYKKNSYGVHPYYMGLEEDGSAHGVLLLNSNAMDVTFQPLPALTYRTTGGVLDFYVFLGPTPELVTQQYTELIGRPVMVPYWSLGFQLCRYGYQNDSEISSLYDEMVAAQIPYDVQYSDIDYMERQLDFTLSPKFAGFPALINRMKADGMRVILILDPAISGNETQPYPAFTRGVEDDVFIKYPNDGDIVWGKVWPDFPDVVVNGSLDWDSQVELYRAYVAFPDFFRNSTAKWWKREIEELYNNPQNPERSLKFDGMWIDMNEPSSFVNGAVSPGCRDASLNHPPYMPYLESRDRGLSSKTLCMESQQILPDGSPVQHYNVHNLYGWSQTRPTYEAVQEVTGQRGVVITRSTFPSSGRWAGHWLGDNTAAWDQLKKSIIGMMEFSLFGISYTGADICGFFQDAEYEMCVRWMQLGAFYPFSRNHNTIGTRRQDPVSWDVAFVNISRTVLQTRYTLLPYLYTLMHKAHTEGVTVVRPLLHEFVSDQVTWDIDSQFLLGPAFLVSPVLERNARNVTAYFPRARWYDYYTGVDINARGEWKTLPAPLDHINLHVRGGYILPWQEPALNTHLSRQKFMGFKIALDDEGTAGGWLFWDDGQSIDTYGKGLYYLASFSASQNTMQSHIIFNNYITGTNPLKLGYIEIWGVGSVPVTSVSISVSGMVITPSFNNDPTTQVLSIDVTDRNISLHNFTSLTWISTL

Regarding `CCCCCC[C@@H](O)[C@H](OS(=O)(=O)[O-])[C@H](O)C[S@+]1C[C@@H](O)[C@H](O)[C@H]1CO`, the IC50 (as a rule, the midpoint of a concentration-inhibition curve) in [1] came to 4800 nM; against Maltase-glucoamylase [2] it was 1700 nM; in [3], 7700 nM; in assay [4], 290 nM.
With `CCCCCCCCCCCCCC[S@+]1C[C@@H](O)[C@H](O)[C@H]1CO`, the inhibition constant (Ki) (usually the equilibrium dissociation constant of an inhibitor or competing ligand from its target) at Maltase-glucoamylase [5] came to 6000 nM.
Take `CCC[C@@H](O)[C@H](OS(=O)(=O)[O-])[C@H](O)C[S@+]1C[C@@H](O)[C@H](O)[C@H]1CO`: the 50% inhibitory concentration (IC50) is 2900 nM in assay [1], 4800 nM at Maltase-glucoamylase [2], 5400 nM in [3] and 730 nM in assay [4].
Regarding `CCCCCCCC[C@@H](O)[C@H](O)[C@H](O)C[S@+]1C[C@@H](O)[C@H](O)[C@H]1CO`, the 50% inhibitory concentration (IC50) was 400 nM in [1], 2000 nM at Maltase-glucoamylase [2], 2500 nM in assay [3] and 380 nM in assay [4].
`CCC[C@@H](O)[C@H](O)[C@H](O)C[S@+]1C[C@@H](O)[C@H](O)[C@H]1CO`: the 50% inhibitory concentration (IC50) in [1] turned out to be 490 nM; at Maltase-glucoamylase [2], 5000 nM; in assay [3], 4800 nM; in assay [4], 1400 nM.
As for `CCCCCCCCCC[C@@H](O)[C@H](OS(=O)(=O)[O-])[C@H](O)C[S@+]1C[C@@H](O)[C@H](O)[C@H]1CO`, the IC50 is 4400 nM in [1], 1500 nM at Maltase-glucoamylase [2], 6300 nM in [3] and 170 nM in [4].
For the compound `CCCCCCCC[C@@H](O)[C@H](OS(=O)(=O)[O-])[C@H](O)C[S@+]1C[C@@H](O)[C@H](O)[C@H]1CO`, the IC50 in assay [1] was 5400 nM; against Maltase-glucoamylase [2] it was 1200 nM; in assay [3] it was 7200 nM; in assay [4] it was 150 nM.
Take `CCCC[S+]1C[C@@H](O)[C@H](O)[C@H]1CO` (single isomer, unassigned): the Ki at Maltase-glucoamylase [5] amounted to 32000 nM.
Consider `C[C@H]1O[C@H](O[C@H]2[C@H](O)[C@@H](O)[C@@H](O[C@H]3[C@H](O)[C@@H](O)C(O)O[C@@H]3CO)O[C@@H]2CO)[C@H](O)[C@@H](O)[C@@H]1N[C@H]1C=C(CO)[C@@H](O)[C@H](O)[C@H]1O` (stereo partly specified) [ACARBOSE], for which the figures for the IC50 in assay [1], in assay [3] and in [4] were 645000 nM, 1700 nM and 1500 nM, respectively.
With `[O-][C@@H](CO)[C@H](O)C[S@+]1C[C@@H](O)[C@H](O)[C@H]1CO` [NEOSALACINOL], the IC50 was found to be 300 nM in assay [6], 8000 nM in assay [7], 9000 nM against Maltase-glucoamylase [8] and 1300 nM in assay [9].
Consider `O=S(=O)([O-])O[C@@H](CO)[C@H](O)C[S@+]1C[C@@H](O)[C@H](O)[C@H]1CO` [SALACINOL], for which the half-inhibitory concentration (IC50) worked out at 1300 nM in assay [6], 5200 nM in assay [7] and 1600 nM in assay [9].
